This is a sample that favours compounds with a hit; in the whole collection about 2.5% have one here.
TRPC4 inh = inhibitors of mouse TRPC4 channel; HEK293 TRPC4beta/mu-opioid, DAMGO-evoked Fluo4 calcium flux; active compounds read low; B-score at 10 µM; Q9QUQ5; 300,000 tested, 0.39% active; AID 2247;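 active = B-score over 3 SD under the library average, no early fluorescence shift, positive overall ratio signal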
Target sequence (Q9QUQ5 whole entry, looked up): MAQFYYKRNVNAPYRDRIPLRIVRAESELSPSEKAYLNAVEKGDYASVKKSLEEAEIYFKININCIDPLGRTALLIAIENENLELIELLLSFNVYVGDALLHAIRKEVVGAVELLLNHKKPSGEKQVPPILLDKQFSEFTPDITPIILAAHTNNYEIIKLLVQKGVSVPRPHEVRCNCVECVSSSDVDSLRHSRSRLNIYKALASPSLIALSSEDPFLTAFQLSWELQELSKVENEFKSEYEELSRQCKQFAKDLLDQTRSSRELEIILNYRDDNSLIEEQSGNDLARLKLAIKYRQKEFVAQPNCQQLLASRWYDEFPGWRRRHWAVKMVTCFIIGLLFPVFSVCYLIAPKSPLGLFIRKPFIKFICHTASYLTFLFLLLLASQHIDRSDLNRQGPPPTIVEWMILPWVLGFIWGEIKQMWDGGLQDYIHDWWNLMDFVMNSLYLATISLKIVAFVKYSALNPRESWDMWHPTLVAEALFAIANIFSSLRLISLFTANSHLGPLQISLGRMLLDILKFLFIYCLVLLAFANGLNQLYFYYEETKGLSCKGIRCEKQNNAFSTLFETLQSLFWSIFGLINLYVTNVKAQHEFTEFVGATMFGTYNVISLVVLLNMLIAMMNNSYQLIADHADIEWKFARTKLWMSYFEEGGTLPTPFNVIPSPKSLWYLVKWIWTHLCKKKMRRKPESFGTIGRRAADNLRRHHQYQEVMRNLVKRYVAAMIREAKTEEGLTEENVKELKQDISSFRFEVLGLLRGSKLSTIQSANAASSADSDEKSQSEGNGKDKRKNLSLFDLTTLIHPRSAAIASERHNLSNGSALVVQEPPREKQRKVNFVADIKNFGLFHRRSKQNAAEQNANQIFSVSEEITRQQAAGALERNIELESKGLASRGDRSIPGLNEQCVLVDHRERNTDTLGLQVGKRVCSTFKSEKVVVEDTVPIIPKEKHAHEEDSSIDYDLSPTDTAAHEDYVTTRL
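Assay system – HEK293 line stably carrying TRPC4beta and mu-opioid receptor · Doses – single dose · Detection – Fluo4 calcium-dye fluorescence, kinetic read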
TRPC6 act = mouse TRPC6 channel activation. Q61143. HEK293-TRPC6 membrane potential dye fluorescence; active compounds read high. B-score at 10 µM. 310,000 tested, 0.13% active. AID 2550;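 active = B-score of the integrated fluorescence ratio above library mean plus 3 SD, and starting fluorescence ratio within library mean plus 5 SD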;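 note: higher score means more depolarization so channel activation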
TRPC4 potent = TRPC4 (mouse) allosteric potentiation; 310,000 tested, 0.42% active; B-score at 10 µM; AID 2227; HEK293 TRPC4beta/mu-opioid, DAMGO EC20, Fluo-4 Ca2+ flux; active compounds read high; Q9QUQ5;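 active = B-score of calcium response area above 5 SD of library B-scores, with initial fluorescence ratio within 5 SD of library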;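 note: B-score of integrated fluorescence ratio over time as area under calcium response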
TRPC6 inh = mouse TRPC6 channel inhibition | Q61143 | HEK293-TRPC6, membrane potential dye, ACh-evoked depolarization; active compounds read low | 310,000 tested, 1.1% active | B-score at 10 µM;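 active = B-score under library mean minus 3 SD, initial fluorescence not abnormally high, positive integrated signal ratio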;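 note: B-score derived from integrated fluorescence ratio over the kinetic read; more negative B-score means stronger inhibition of depolarization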
Platelet DG rel = platelet dense granule release activity | human platelet-rich plasma, SFLLRN dense granule ATP release, luminescence | inhibition, %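 (compounds screened at 7.5 µM in platelet-rich plasma)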 | 300,000 tested, 0.22% active;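 active = mean replicate score, as percent of positive control, at or above 50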
TRPC4 agonist = TRPC4 (mouse) channel activation | 310,000 tested, 0.49% active | AID 2237 | HEK293 TRPC4beta/mu-opioid, Fluo4 calcium fluorescence; active compounds read high | B-score at 10 µM | Q9QUQ5;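 active = B-score above 5 SD of library B-scores, and initial fluorescence ratio not above library mean plus 5 SD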;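 note: positive B-score marks a calcium rise read as TRPC4 activation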
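Assay system: HEK293 stable line with TRPC4beta plus mu-opioid receptor. Times: dye 45 min RT, read 110 s. Measured by: kinetic Fluo4 calcium fluorescence. Measure: B score of integrated ratio. Controls: assay buffer as low control, maximal DAMGO as high control.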
TRPC4 spec 2 = mouse TRPC4 off-target activity of TRPC6 inhibitors, second screen. shares compounds with TRPC6 inh. HEK293 TRPC4/MOR, membrane potential dye fluorescence; channel activated by saturating DAMGO dose. 920 tested, 42% active. inhibition, % at 10 µM;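 active = compounds whose fluorescence signal differed from control wells by over 3 SD, either direction, in both duplicate plates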
TRPC4 spec = selectivity of TRPC6 inhibitors: effect on mouse TRPC4; shares compounds with TRPC6 inh; HEK293 TRPC4/mu-opioid, membrane potential fluorescence; activity change, negative = inhibition, % at 10 µM; 920 tested, 61% active;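 active = rise or fall in signal beyond 3 SD of buffer-only wells in both replicate plates, either sign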;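 note: integrated kinetic ratio of fluorescence range over baseline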
HEK293 MPD ctr 2-1 = second counter-screen for TRPC6 inhibitors: parental HEK293 cells. shares compounds with TRPC6 inh. parental HEK293 membrane potential dye fluorescence; maximal acetylcholine challenge after compound addition. signal change vs control, % at 10 µM. 920 tested, 31% active. AID 2779;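 active = membrane potential signal moving either way by over 3 SD of the maximum-effect control, in both duplicate plates, meaning non-specific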
HEK293 MPD ctr-1 = parental HEK293 nonspecific activity of TRPC6 inhibitors; shares compounds with TRPC6 inh; parental HEK293 membrane potential dye fluorescence; membrane potential signal change, % at 10 µM; AID 2780; 920 tested, 60% active;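 active = membrane potential signal shifting up or down by more than 3 SD of buffer-only wells, on both duplicate plates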
HEK293 MPD ctr-2 = checks TRPC6 modulator effects in parental HEK293 cells; membrane potential signal change, % at 10 µM; AID 488924; 2,400 tested, 51% active; shares compounds with TRPC6 inh; membrane potential dye fluorescence;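 active = membrane potential signal moves up or down beyond 5 SD from buffer-only wells, on both duplicate plates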
HEK293 MPD ctr 2-2 = parental HEK293 nonspecific activity of TRPC6 modulators, second screen; 2,400 tested, 14% active; shares compounds with TRPC6 inh; membrane potential dye fluorescence; after compound, maximal acetylcholine stimulation; inhibition, % at 10 µM;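 active = membrane potential signal drops by more than 5 SD from the mean control signal, in both duplicate plates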;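 note: plate controls were acetylcholine ECmax control wells for no effect and buffer only wells for full effect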
TRPC4 ctr mod = tests whether TRPC6 modulators also affect mouse TRPC4 | HEK293 TRPC4/mu-opioid, membrane potential fluorescence | shares compounds with TRPC6 inh | percent change from control (negative = decrease, positive = increase), % at 10 µM | 2,400 tested, 69% active;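 active = membrane potential signal moved up or down beyond 5 SD of buffer control wells, in both duplicate plates, actives on both sides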;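 note: plate controls were assay buffer wells for no effect and DAMGO maximal-effect wells for full effect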
TRPC4 ctr inh 2 = mouse TRPC4 off-target activity of TRPC6 modulators, second screen; shares compounds with TRPC6 inh; HEK293 TRPC4/mu-opioid, membrane potential dye fluorescence; stimulated with maximal-effect DAMGO; inhibition, % at 10 µM; 2,400 tested, 55% active; AID 488928;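 active = drop in membrane potential signal beyond 5 SD of the control wells in both duplicate plates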;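 note: TRPC4 counter screen for TRPC6 hits run under conditions tuned for TRPC6 not TRPC4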
TRPC6 inh conf = mouse TRPC6 inhibitor confirmation; 3,300 tested, 43% active; inhibition, % at 10 µM; shares compounds with TRPC6 inh; HEK293-TRPC6, membrane potential dye, ACh-evoked depolarization;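 active = fluorescence ratio falls more than 5 SD below the full-stimulation control mean, in both duplicate runs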;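 note: integrated fluorescence ratio of peak minus minimum over baseline after agonist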
TRPC6 act conf = confirmation of mouse TRPC6 activators; shares compounds with TRPC6 inh; HEK293-TRPC6 membrane potential dye fluorescence, FDSS; activation, % at 10 µM; 2,800 tested, 11% active; AID 488961;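 active = ratio signal rise beyond 5 SD above unstimulated control wells' mean, seen in both duplicate runs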;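 note: plate controls were buffer EC0 wells for no effect and acetylcholine ECmax response for full effect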
The depositor's hits bear a star; i = inactive; / = no result given.

SMILES	TRPC4 inh	TRPC6 act	TRPC4 potent	TRPC6 inh	Platelet DG rel	TRPC4 agonist	HEK293 MPD ctr-2	HEK293 MPD ctr 2-2	TRPC4 ctr mod	TRPC4 ctr inh 2	TRPC6 inh conf	TRPC6 act conf	others
O=C(COc1ccc(Cl)cc1)Nc1ccccc1Cl	i	i	i	i	-5	i	/	/	/	/	/	/
Cc1ccc(CNC(=O)C2CCCN2S(=O)(=O)c2ccc(Cl)cc2)cc1 (stereo unspecified)	i	i	i	-5.4*	2	i	i	i	i	i	i	i
COC(=O)c1ccc(N2CCN(C)CC2)c(NC(=O)c2cccnc2)c1	i	i	i	-8.5*	13	50*	-444%*	84%*	-76%*	56%*	55%*	i
Cn1c(=O)c2sccc2n2c(CCCC(=O)Nc3ccccc3)nnc12	i	i	i	i	1	i	/	/	/	/	/	/
COc1ccc(Cl)c2sc(N(CCN(C)C)C(=O)c3ccc4c(c3)OCCO4)nc12	i	i	46*	-9.6*	-9	i	-122%*	90%*	-40%*	90%*	72%*	i
COCCCNC(=O)CCC(=O)Nc1ccc2nc(N3CCOCC3)cc(C)c2c1	i	i	i	-6.8*	18	i	/	/	/	/	64%*	i	TRPC4 spec 2=i;TRPC4 spec=-28%*;HEK293 MPD ctr 2-1=i;HEK293 MPD ctr-1=-360%*
CCOC(=O)c1ccc(NC(=O)CN(Cc2ccc(Cl)cc2)S(C)(=O)=O)cc1	i	i	i	-6.6*	0	i	/	/	/	/	i	i	TRPC4 spec 2=i;TRPC4 spec=-12%*;HEK293 MPD ctr 2-1=i;HEK293 MPD ctr-1=i
O=C(Nc1nc2ccccc2[nH]1)c1cc2ccccc2o1	i	i	i	i	3	i	/	/	/	/	/	/
CCN(CC)CCn1c2ccccc2c2cnc(N=CN(C)C)c(C#N)c21	i	i	i	-7.2*	-1	i	/	/	/	/	i	i	TRPC4 spec 2=50%*;TRPC4 spec=-20%*;HEK293 MPD ctr 2-1=i;HEK293 MPD ctr-1=-166%*
COc1cc(C(=O)COC(=O)c2cnc(C)cn2)ccc1OC(F)F	i	i	i	i	-14	i	/	/	/	/	/	/
CCCc1cc(=O)n2[nH]c(C)c(-c3ccccc3)c2n1	i	i	i	i	12	i	/	/	/	/	/	/
N#C/C(=C\c1ccc(N2CCOCC2)o1)C(=O)NCCc1ccccc1	i	14*	i	i	-3	i	774%*	135%*	129%*	i	i	96%*
CN1CCN(c2ccccc2NC(=O)COc2ccc(Br)cc2)CC1	i	i	i	-5.1*	-3	i	i	i	18%*	i	i	i
CCOC(=O)c1c(N)n(C2CC(C)(C)NC(C)(C)C2)c2nc3ccccc3nc12	i	i	i	-5.4*	-7	i	-294%*	i	-55%*	43%*	i	i
CCc1ccc2oc(-c3ccc(OC)cc3)cc(=Nc3cccc(C(=O)O)c3)c2c1	i	i	i	i	6	i	/	/	/	/	/	/
COC(=O)c1ccc(CN2CCCC(CCC(=O)NCc3ccc(C)o3)C2)cc1 (stereo unspecified)	i	i	i	-7.9*	-6	i	/	/	/	/	56%*	i	TRPC4 spec 2=i;TRPC4 spec=0.0%*;HEK293 MPD ctr 2-1=i;HEK293 MPD ctr-1=3.2%*
CSCC[C@H](NC(=O)OC(C)(C)C)c1nnc(SCC=C(C)C)o1	i	i	i	i	-3	i	/	/	/	/	/	/
O=C(COC(=O)c1cccc(C(=O)OCC(=O)NCc2ccc(F)cc2)n1)NCc1ccc(F)cc1	i	i	i	i	-2	i	/	/	/	/	/	/
CCc1cccc2c1Sc1ccccc1CC2N1CCNCC1 (stereo unspecified)	i	i	i	-5.5*	24	i	i	i	i	70%*	50%*	i
CCOC(=O)C1(CCc2ccccc2)CCN(Cc2ccc(C(=O)OC)cc2)CC1	i	i	i	i	-21	i	/	/	/	/	/	/
O=C(N/N=C/c1cc(Br)cc(Br)c1O)c1cccc(S(=O)(=O)N2CCOCC2)c1	i	i	i	-5.7*	0	i	i	i	26%*	i	i	i
Cc1ccc(/C(C#N)=C\c2ccc(N3CCOCC3)o2)cc1	i	27*	i	i	2	i	420%*	i	98%*	i	i	115%*
COc1ccc(NC(C)=O)cc1CNC(=O)COc1ccccc1C(=O)Nc1cccc(C)c1C	i	i	i	i	-6	i	/	/	/	/	/	/
Cc1ccc(C(=O)NCCc2nnc3ccc(NCc4ccc5c(c4)OCO5)nn23)cc1	i	i	i	i	19	i	/	/	/	/	/	/
COCCC(=O)Nc1c(-c2ccccc2)c2cc(Br)ccc2[nH]c1=O	i	i	i	i	7	i	/	/	/	/	/	/
CC1=C(C(=O)Nc2ccccc2C(=O)NC2CCC(C)CC2)SCCO1 (stereo unspecified)	i	i	i	i	-5	i	/	/	/	/	/	/
O=C(Nc1ccccc1)Nc1ncc([N+](=O)[O-])s1	i	i	i	-7.4*	27	i	/	/	/	/	96%*	/	TRPC4 spec 2=54%*;TRPC4 spec=43%*;HEK293 MPD ctr 2-1=i;HEK293 MPD ctr-1=21%*

Screening data (PubChem BioAssay)
